ChEMBL document CHEMBL1667754, “Synthesis and biological activity of pyrazolothienotetrahydroisoquinoline and [1,2,4]triazolo[3,4-a]thienotetrahydroisoquinoline derivatives” (2011)

What was measured:
Escherichia coli = experiment: Antibacterial activity against Escherichia coli at 50 uL/well by well diffusion assay; assay type: functional
In short: (§1)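 Bauer-type diffusion assay. Test compounds were at 2% in DMSO. The read-out was the diameter (mm) of the inhibition zone, with chloramphenicol as the reference agent.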

Micrococcus luteus = experiment: Antibacterial activity against Micrococcus luteus at 50 uL/well by well diffusion assay; assay type: functional; in short: as §1
Trichophyton rubrum = experiment: Antifungal activity against Trichophyton rubrum at 50 uL/well by well diffusion assay; assay type: functional
In short: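 Agar discs (10 mm) carrying spores and hyphae were shaken in sterile distilled water. 1 mL of the spore suspension was plated and mixed with 15 mL molten SDA, then left to set. Compounds were at 2% in DMSO, applied per Bauer's diffusion method. The read-out was the inhibition zone (mm).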

Aspergillus niger = experiment: Antifungal activity against Aspergillus niger at 2% by disc diffusion assay
Fusarium oxysporum = experiment: Antifungal activity against Fusarium oxysporum at 2% by disc diffusion assay
Aspergillus flavus = experiment: Antifungal activity against Aspergillus flavus at 2% by disc diffusion assay
Geotrichum candidum = experiment: Antifungal activity against Geotrichum candidum at 2% by disc diffusion assay
Candida albicans = experiment: Antifungal activity against Candida albicans at 200 ug/disc by disc diffusion assay
[1] = system: Scopulariopsis brevicaulis; experiment: Antifungal activity against Scopulariopsis brevicaulis at 2% by disc diffusion assay
Bacillus cereus = experiment: Antibacterial activity against Bacillus cereus at 200 ug/disc by disc diffusion assay
Serratia marcescens = experiment: Antibacterial activity against Serratia marcescens at 200 ug/disc by disc diffusion assay
Staphylococcus aureus = experiment: Antibacterial activity against Staphylococcus aureus at 200 ug/disc by disc diffusion assay
Pseudomonas aeruginosa = experiment: Antibacterial activity against Pseudomonas aeruginosa at 200 ug/disc by disc diffusion assay

N#Cc1c2c(c(N3N=C(c4ccccc4)CC3=O)[nH]c1=S)CCCC2
diameter of the inhibition zone (DIZ) (Escherichia coli): 13 mm | diameter of the inhibition zone (DIZ) (Micrococcus luteus): 0 mm | diameter of the inhibition zone (DIZ) (Trichophyton rubrum): 14 mm | diameter of the inhibition zone (DIZ) (Aspergillus niger): 0 mm | diameter of the inhibition zone (DIZ) (Fusarium oxysporum): 0 mm | diameter of the inhibition zone (DIZ) (Aspergillus flavus): 0 mm | diameter of the inhibition zone (DIZ) (Geotrichum candidum): 0 mm | diameter of the inhibition zone (DIZ) (Candida albicans): 0 mm | diameter of the inhibition zone (DIZ) [1]: 0 mm | diameter of the inhibition zone (DIZ) (Bacillus cereus): 0 mm | diameter of the inhibition zone (DIZ) (Serratia marcescens): 0 mm | diameter of the inhibition zone (DIZ) (Staphylococcus aureus): 0 mm | diameter of the inhibition zone (DIZ) (Pseudomonas aeruginosa): 0 mm

Nc1c(C(=O)c2ccccc2)sc2c1c1c(c3nncn32)CCCC1
diameter of the inhibition zone (DIZ) (Escherichia coli): 10 mm | diameter of the inhibition zone (DIZ) (Micrococcus luteus): 11 mm | diameter of the inhibition zone (DIZ) (Trichophyton rubrum): 0 mm | diameter of the inhibition zone (DIZ) (Aspergillus niger): 13 mm | diameter of the inhibition zone (DIZ) (Fusarium oxysporum): 0 mm | diameter of the inhibition zone (DIZ) (Aspergillus flavus): 15 mm | diameter of the inhibition zone (DIZ) (Geotrichum candidum): 8 mm | diameter of the inhibition zone (DIZ) (Candida albicans): 11 mm | diameter of the inhibition zone (DIZ) [1]: 8 mm | diameter of the inhibition zone (DIZ) (Bacillus cereus): 0 mm | diameter of the inhibition zone (DIZ) (Serratia marcescens): 0 mm | diameter of the inhibition zone (DIZ) (Staphylococcus aureus): 0 mm | diameter of the inhibition zone (DIZ) (Pseudomonas aeruginosa): 0 mm

CCOC(=O)CSc1nc(NN)c2c(c1C#N)CCCC2
diameter of the inhibition zone (DIZ) (Escherichia coli): 0 mm | diameter of the inhibition zone (DIZ) (Micrococcus luteus): 0 mm | diameter of the inhibition zone (DIZ) (Trichophyton rubrum): 0 mm | diameter of the inhibition zone (DIZ) (Aspergillus niger): 0 mm | diameter of the inhibition zone (DIZ) (Fusarium oxysporum): 0 mm | diameter of the inhibition zone (DIZ) (Aspergillus flavus): 0 mm | diameter of the inhibition zone (DIZ) (Geotrichum candidum): 0 mm | diameter of the inhibition zone (DIZ) (Candida albicans): 0 mm | diameter of the inhibition zone (DIZ) [1]: 0 mm | diameter of the inhibition zone (DIZ) (Bacillus cereus): 8 mm | diameter of the inhibition zone (DIZ) (Serratia marcescens): 0 mm | diameter of the inhibition zone (DIZ) (Staphylococcus aureus): 8 mm | diameter of the inhibition zone (DIZ) (Pseudomonas aeruginosa): 0 mm

CC(=O)CSc1nc(NN)c2c(c1C#N)CCCC2
diameter of the inhibition zone (DIZ) (Escherichia coli): 12 mm | diameter of the inhibition zone (DIZ) (Micrococcus luteus): 0 mm | diameter of the inhibition zone (DIZ) (Trichophyton rubrum): 20 mm | diameter of the inhibition zone (DIZ) (Aspergillus niger): 0 mm | diameter of the inhibition zone (DIZ) (Fusarium oxysporum): 0 mm | diameter of the inhibition zone (DIZ) (Aspergillus flavus): 0 mm | diameter of the inhibition zone (DIZ) (Geotrichum candidum): 12 mm | diameter of the inhibition zone (DIZ) (Candida albicans): 11 mm | diameter of the inhibition zone (DIZ) [1]: 0 mm | diameter of the inhibition zone (DIZ) (Bacillus cereus): 11 mm | diameter of the inhibition zone (DIZ) (Serratia marcescens): 8 mm | diameter of the inhibition zone (DIZ) (Staphylococcus aureus): 0 mm | diameter of the inhibition zone (DIZ) (Pseudomonas aeruginosa): 0 mm

Cc1cc(C)n(-c2nc(SCC(=O)c3ccccc3)c(C#N)c3c2CCCC3)n1
diameter of the inhibition zone (DIZ) (Escherichia coli): 0 mm | diameter of the inhibition zone (DIZ) (Micrococcus luteus): 0 mm | diameter of the inhibition zone (DIZ) (Trichophyton rubrum): 0 mm | diameter of the inhibition zone (DIZ) (Aspergillus niger): 0 mm | diameter of the inhibition zone (DIZ) (Fusarium oxysporum): 0 mm | diameter of the inhibition zone (DIZ) (Aspergillus flavus): 0 mm | diameter of the inhibition zone (DIZ) (Geotrichum candidum): 0 mm | diameter of the inhibition zone (DIZ) (Candida albicans): 0 mm | diameter of the inhibition zone (DIZ) [1]: 0 mm | diameter of the inhibition zone (DIZ) (Bacillus cereus): 0 mm | diameter of the inhibition zone (DIZ) (Serratia marcescens): 0 mm | diameter of the inhibition zone (DIZ) (Staphylococcus aureus): 10 mm | diameter of the inhibition zone (DIZ) (Pseudomonas aeruginosa): 0 mm

NC(=O)c1sc2c(c1N)c1c(c3nncn32)CCCC1
diameter of the inhibition zone (DIZ) (Escherichia coli): 0 mm | diameter of the inhibition zone (DIZ) (Micrococcus luteus): 0 mm | diameter of the inhibition zone (DIZ) (Trichophyton rubrum): 0 mm | diameter of the inhibition zone (DIZ) (Aspergillus niger): 0 mm | diameter of the inhibition zone (DIZ) (Fusarium oxysporum): 0 mm | diameter of the inhibition zone (DIZ) (Aspergillus flavus): 0 mm | diameter of the inhibition zone (DIZ) (Geotrichum candidum): 0 mm | diameter of the inhibition zone (DIZ) (Candida albicans): 0 mm | diameter of the inhibition zone (DIZ) [1]: 0 mm | diameter of the inhibition zone (DIZ) (Bacillus cereus): 10 mm | diameter of the inhibition zone (DIZ) (Serratia marcescens): 0 mm | diameter of the inhibition zone (DIZ) (Staphylococcus aureus): 8 mm | diameter of the inhibition zone (DIZ) (Pseudomonas aeruginosa): 0 mm

N#Cc1sc2c(c1N)c1c(c3nncn32)CCCC1
diameter of the inhibition zone (DIZ) (Escherichia coli): 0 mm | diameter of the inhibition zone (DIZ) (Micrococcus luteus): 0 mm | diameter of the inhibition zone (DIZ) (Trichophyton rubrum): 0 mm | diameter of the inhibition zone (DIZ) (Aspergillus niger): 0 mm | diameter of the inhibition zone (DIZ) (Fusarium oxysporum): 0 mm | diameter of the inhibition zone (DIZ) (Aspergillus flavus): 0 mm | diameter of the inhibition zone (DIZ) (Geotrichum candidum): 0 mm | diameter of the inhibition zone (DIZ) (Candida albicans): 0 mm | diameter of the inhibition zone (DIZ) [1]: 0 mm | diameter of the inhibition zone (DIZ) (Bacillus cereus): 11 mm | diameter of the inhibition zone (DIZ) (Serratia marcescens): 11 mm | diameter of the inhibition zone (DIZ) (Staphylococcus aureus): 9 mm | diameter of the inhibition zone (DIZ) (Pseudomonas aeruginosa): 0 mm

CC(=O)CSc1nc(-n2nc(C)cc2C)c2c(c1C#N)CCCC2
diameter of the inhibition zone (DIZ) (Escherichia coli): 13 mm | diameter of the inhibition zone (DIZ) (Micrococcus luteus): 0 mm | diameter of the inhibition zone (DIZ) (Trichophyton rubrum): 17 mm | diameter of the inhibition zone (DIZ) (Aspergillus niger): 0 mm | diameter of the inhibition zone (DIZ) (Fusarium oxysporum): 10 mm | diameter of the inhibition zone (DIZ) (Aspergillus flavus): 0 mm | diameter of the inhibition zone (DIZ) (Geotrichum candidum): 8 mm | diameter of the inhibition zone (DIZ) (Candida albicans): 10 mm | diameter of the inhibition zone (DIZ) [1]: 0 mm | diameter of the inhibition zone (DIZ) (Bacillus cereus): 0 mm | diameter of the inhibition zone (DIZ) (Serratia marcescens): 8 mm | diameter of the inhibition zone (DIZ) (Staphylococcus aureus): 0 mm | diameter of the inhibition zone (DIZ) (Pseudomonas aeruginosa): 0 mm

N#CCSc1nc(NN)c2c(c1C#N)CCCC2
diameter of the inhibition zone (DIZ) (Escherichia coli): 0 mm | diameter of the inhibition zone (DIZ) (Micrococcus luteus): 0 mm | diameter of the inhibition zone (DIZ) (Trichophyton rubrum): 0 mm | diameter of the inhibition zone (DIZ) (Aspergillus niger): 0 mm | diameter of the inhibition zone (DIZ) (Fusarium oxysporum): 0 mm | diameter of the inhibition zone (DIZ) (Aspergillus flavus): 0 mm | diameter of the inhibition zone (DIZ) (Geotrichum candidum): 0 mm | diameter of the inhibition zone (DIZ) (Candida albicans): 10 mm | diameter of the inhibition zone (DIZ) [1]: 0 mm | diameter of the inhibition zone (DIZ) (Bacillus cereus): 0 mm | diameter of the inhibition zone (DIZ) (Serratia marcescens): 10 mm | diameter of the inhibition zone (DIZ) (Staphylococcus aureus): 8 mm | diameter of the inhibition zone (DIZ) (Pseudomonas aeruginosa): 0 mm

Cc1cc(C)n(-c2[nH]c(=S)c(C#N)c3c2CCCC3)n1
diameter of the inhibition zone (DIZ) (Escherichia coli): 0 mm | diameter of the inhibition zone (DIZ) (Micrococcus luteus): 0 mm | diameter of the inhibition zone (DIZ) (Trichophyton rubrum): 0 mm | diameter of the inhibition zone (DIZ) (Aspergillus niger): 0 mm | diameter of the inhibition zone (DIZ) (Fusarium oxysporum): 0 mm | diameter of the inhibition zone (DIZ) (Aspergillus flavus): 0 mm | diameter of the inhibition zone (DIZ) (Geotrichum candidum): 0 mm | diameter of the inhibition zone (DIZ) (Candida albicans): 0 mm | diameter of the inhibition zone (DIZ) [1]: 0 mm | diameter of the inhibition zone (DIZ) (Bacillus cereus): 16 mm | diameter of the inhibition zone (DIZ) (Serratia marcescens): 0 mm | diameter of the inhibition zone (DIZ) (Staphylococcus aureus): 8 mm | diameter of the inhibition zone (DIZ) (Pseudomonas aeruginosa): 0 mm

O=C(N[C@H](CO)[C@H](O)c1ccc([N+](=O)[O-])cc1)C(Cl)Cl [CHLORAMPHENICOL]
diameter of the inhibition zone (DIZ) (Escherichia coli): 34 mm | diameter of the inhibition zone (DIZ) (Micrococcus luteus): 18 mm | diameter of the inhibition zone (DIZ) (Bacillus cereus): 30 mm | diameter of the inhibition zone (DIZ) (Serratia marcescens): 40 mm | diameter of the inhibition zone (DIZ) (Staphylococcus aureus): 20 mm | diameter of the inhibition zone (DIZ) (Pseudomonas aeruginosa): 17 mm

Cc1cc(C)n(-c2nc(SCC(N)=O)c(C#N)c3c2CCCC3)n1
diameter of the inhibition zone (DIZ) (Escherichia coli): 0 mm | diameter of the inhibition zone (DIZ) (Micrococcus luteus): 0 mm | diameter of the inhibition zone (DIZ) (Trichophyton rubrum): 0 mm | diameter of the inhibition zone (DIZ) (Aspergillus niger): 8 mm | diameter of the inhibition zone (DIZ) (Fusarium oxysporum): 0 mm | diameter of the inhibition zone (DIZ) (Aspergillus flavus): 0 mm | diameter of the inhibition zone (DIZ) (Geotrichum candidum): 0 mm | diameter of the inhibition zone (DIZ) (Candida albicans): 0 mm | diameter of the inhibition zone (DIZ) [1]: 0 mm | diameter of the inhibition zone (DIZ) (Bacillus cereus): 0 mm | diameter of the inhibition zone (DIZ) (Serratia marcescens): 0 mm | diameter of the inhibition zone (DIZ) (Staphylococcus aureus): 10 mm | diameter of the inhibition zone (DIZ) (Pseudomonas aeruginosa): 0 mm

CC(=O)CSc1c(C#N)c2c(c3nncn13)CCCC2
diameter of the inhibition zone (DIZ) (Escherichia coli): 8 mm | diameter of the inhibition zone (DIZ) (Micrococcus luteus): 12 mm | diameter of the inhibition zone (DIZ) (Trichophyton rubrum): 0 mm | diameter of the inhibition zone (DIZ) (Aspergillus niger): 0 mm | diameter of the inhibition zone (DIZ) (Fusarium oxysporum): 0 mm | diameter of the inhibition zone (DIZ) (Aspergillus flavus): 0 mm | diameter of the inhibition zone (DIZ) (Geotrichum candidum): 0 mm | diameter of the inhibition zone (DIZ) (Candida albicans): 0 mm | diameter of the inhibition zone (DIZ) [1]: 0 mm | diameter of the inhibition zone (DIZ) (Bacillus cereus): 12 mm | diameter of the inhibition zone (DIZ) (Serratia marcescens): 12 mm | diameter of the inhibition zone (DIZ) (Staphylococcus aureus): 10 mm | diameter of the inhibition zone (DIZ) (Pseudomonas aeruginosa): 0 mm

N#Cc1c2c(c(-n3[nH]c(=O)cc3N)[nH]c1=S)CCCC2
diameter of the inhibition zone (DIZ) (Escherichia coli): 0 mm | diameter of the inhibition zone (DIZ) (Micrococcus luteus): 10 mm | diameter of the inhibition zone (DIZ) (Trichophyton rubrum): 0 mm | diameter of the inhibition zone (DIZ) (Aspergillus niger): 0 mm | diameter of the inhibition zone (DIZ) (Fusarium oxysporum): 0 mm | diameter of the inhibition zone (DIZ) (Aspergillus flavus): 0 mm | diameter of the inhibition zone (DIZ) (Geotrichum candidum): 8 mm | diameter of the inhibition zone (DIZ) (Candida albicans): 0 mm | diameter of the inhibition zone (DIZ) [1]: 0 mm | diameter of the inhibition zone (DIZ) (Bacillus cereus): 9 mm | diameter of the inhibition zone (DIZ) (Serratia marcescens): 0 mm | diameter of the inhibition zone (DIZ) (Staphylococcus aureus): 0 mm | diameter of the inhibition zone (DIZ) (Pseudomonas aeruginosa): 0 mm

Clc1ccccc1C(c1ccccc1)(c1ccccc1)n1ccnc1 [CLOTRIMAZOLE]
diameter of the inhibition zone (DIZ) (Trichophyton rubrum): 40 mm | diameter of the inhibition zone (DIZ) (Aspergillus niger): 25 mm | diameter of the inhibition zone (DIZ) (Fusarium oxysporum): 25 mm | diameter of the inhibition zone (DIZ) (Aspergillus flavus): 26 mm | diameter of the inhibition zone (DIZ) (Geotrichum candidum): 26 mm | diameter of the inhibition zone (DIZ) (Candida albicans): 27 mm | diameter of the inhibition zone (DIZ) [1]: 27 mm
